Assay results: ChEMBL document CHEMBL4316599, “Synthesis, in vitro and in vivo biological evaluation of substituted 3-(5-imidazo[2,1-b]thiazolylmethylene)-2-indolinones as new potent anticancer agents” (Eur J Med Chem, 2019)
The source made the active and inactive calls. The calls are words filed in the database; no cut-off is given here.

Columns and labels:
Leukemia cell = experiment: Cytotoxicity against human leukemia cells after 48 hrs by SRB assay; assay type: functional
In short: (§1)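 NCI-60 screen: single-dose pass at 10^-5 M, then a five-concentration assay from 10^-9 to 10^-4 M (highest 100 μM). Exposure was 48 h under standard NCI protocols. GI50, TGI and LC50 were derived per cell line and averaged by subpanel. Repeated tests are the mean of two experiments.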

NSCLC = experiment: Cytotoxicity against human NSCLC cells after 48 hrs by SRB assay; assay type: functional; in short: as §1
[1] = Cytotoxicity against human COLON cells after 48 hrs by SRB assay; assay type: functional; in short: as §1
Ovarian carcinoma cell = experiment: Cytotoxicity against human ovarian cancer cells after 48 hrs by SRB assay; assay type: functional; in short: as §1
Renal cancer cell line = experiment: Cytotoxicity against human renal cancer cells after 48 hrs by SRB assay; assay type: functional; in short: as §1
Prostatic carcinoma cell = experiment: Cytotoxicity against human prostate cancer cells after 48 hrs by SRB assay; assay type: functional; in short: as §1
[2] = Cytotoxicity against human PBL after 72 hrs by MTT assay; assay type: cell-based; details: peripheral blood lymphocytes (PBL)
In short: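 Lymphocytes from healthy donors were isolated on a Lymphoprep gradient and held overnight in RPMI-1640 with 10% FBS. Non-adherent cells were set at 5×10^5 cells/mL, either resting or stimulated with 2.5 μg/mL PHA. Cells were exposed to a range of compound concentrations for 72 h and viability read by MTT. GI50 is the mean ± SEM of three separate experiments.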

Tubulin = Tubulin (Bos taurus, UniProt Q6B856+Q862L2+Q862F3); experiment: Inhibition of bovine brain tubulin polymerization after 20 mins by spectrophotometric analysis
In short: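 Bovine brain tubulin (10 μM) in glutamate buffer preincubated with varying compound levels at 30 °C, then chilled to 0 °C. GTP added to 0.4 mM final, then warmed to 30 °C. Assembly followed by turbidity at 350 nm. IC50 is the concentration halving the extent of assembly after 20 min.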

Tubulin (Bos taurus) = Tubulin (Bos taurus) (UniProt Q6B856+Q862L2+Q862F3); experiment: Inhibition of [3H]colchicine binding to bovine brain tubulin at 5 uM after 20 mins relative to control
In short: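 Reaction mixtures held 1 μM tubulin, 5 μM [³H]colchicine and test compound at 5 or 50 μM. Read-out was percent inhibition of colchicine binding.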

HT-29 [3] = experiment: Cell cycle arrest in human HT-29 cells assessed as accumulation of cells at G2/M phase after 24 hrs by propidium iodide staining-based flow cytometric analysis; assay type: functional
In short: (§2)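 Cells exposed to a range of concentrations for 24 h (HeLa at 5×10^5 cells), then fixed in ice-cold 70% ethanol. Lysis buffer with RNase A and 0.1% Triton X-100 was applied before PI staining. DNA content was read by flow cytometry and G1/S/G2/M fractions taken from DNA histograms. Mean ± SEM of two independent experiments.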

HeLa [4] = experiment: Cell cycle arrest in human HeLa cells assessed as accumulation of cells at G2/M phase at 50 nM after 24 hrs by propidium iodide staining-based flow cytometric analysis relative to control; assay type: functional; in short: as §2
HT-29 [5] = experiment: Cell cycle arrest in human HT-29 cells assessed as accumulation of cells at G2/M phase at 50 nM after 24 hrs by propidium iodide staining-based flow cytometric analysis relative to control; assay type: functional; in short: as §2
HT-29 [6] = experiment: Cell cycle arrest in human HT-29 cells assessed as reduction in accumulation of cells at S phase up to 1000 nM after 24 hrs by propidium iodide staining-based flow cytometric analysis; assay type: functional; in short: as §2
K562 [7] = experiment: Cytotoxicity against human K562 cells after 48 hrs by SRB assay; assay type: functional, cell-based
K562 [8] = experiment: Cell cycle arrest in human K562 cells assessed as mitotic index at IC50 by Giemsa staining-based assay (reference value: 3%); assay type: functional
HeLa [9] = experiment: Induction of apoptosis in human HeLa cells at 250 nM after 24 to 48 hrs by Annexin V-FITC/propidium iodide staining-based flow cytometric analysis; assay type: functional, cell-based
In short: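 HeLa cells exposed 24 or 48 h to 250, 500 or 1000 nM; annexin-V-FITC plus PI double staining for surface phosphatidylserine and DNA, measured by flow cytometry. Mean ± SEM of three independent experiments.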

A549 = experiment: Induction of apoptosis in human A549 cells at 25 nM after 24 to 48 hrs by Annexin V-FITC/propidium iodide staining-based flow cytometric analysis; assay type: functional, cell-based
In short: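 A549 cells treated 24 or 48 h at 12.5–100 nM, then double-stained with annexin-V-FITC and PI. Phosphatidylserine exposure was read by flow cytometry. Mean ± SEM of three independent experiments.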

HeLa [10] = experiment: Induction of mitochondrial membrane depolarization in human HeLa cells at 250 to 500 nM after 6 to 48 hrs by JC-1 staining-based assay; assay type: functional, cell-based; details: TDE = time-dependent effect
In short: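 HeLa cells treated at 250-500 nM for 6, 12, 24 or 48 h, then stained with JC-1. Percentage of cells with low mitochondrial membrane potential measured by flow cytometry. Mean ± SEM of three independent experiments.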

HeLa [11] = experiment: Induction of ROS generation in human HeLa cells at 250 nM after 12 to 24 hrs by H2-DCFDA staining-based assay; assay type: functional, cell-based
In short: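 HeLa cells treated 6, 12, 24 or 48 h, then loaded with H2-DCFDA and analysed by flow cytometry for ROS. Mean ± SEM of three independent experiments, compared against control.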

HeLa [12] = experiment: Induction of apoptosis in human HeLa cells assessed as increase in caspase-9 activity at 50 to 250 nM after 24 hrs by Western blot analysis; assay type: functional, cell-based
In short: (§3)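 HeLa cells treated 24 h, washed in ice-cold PBS and lysed on ice 30 min. Lysates were spun at 15000 x g, 4 °C. 10 µg protein run on SDS-PAGE and blotted to PVDF. Blots were blocked in 5% BSA overnight at 4 °C and probed 2 h at room temperature. Detection by HRP-secondary and ECL, with bands normalized to β-actin as fold of untreated. Three independent experiments, one-way ANOVA/Dunnett.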

HeLa [13] = experiment: Induction of apoptosis in human HeLa cells assessed as increase in caspase-3 activity at 50 to 250 nM after 24 hrs by Western blot analysis; assay type: functional, cell-based; in short: as §3
HeLa [14] = experiment: Induction of apoptosis in human HeLa cells assessed as decrease in Mcl-1 levels at 50 to 250 nM after 24 hrs by Western blot analysis; assay type: functional, cell-based; in short: as §3
B16-BL6 = experiment: Antitumor activity mouse B16-BL6 cells implanted in C57BL/6 mouse assessed tumor growth inhibition at 15 mg/kg, ip dosed every other day for 18 days relative to control; assay type: functional; details: 432 h, read-out: TGI
In short: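 Syngeneic allograft: C57BL/6 mice, six weeks old, given 2.5×10^5 BL6-B16 or E0771 cells subcutaneously in the dorsolateral flank in PBS. Dosing began at about 100 mm³. Test compound or reference was given intraperitoneally every other day in 50 μL DMSO, with DMSO vehicle controls. Tumor volume was compared with the vehicle group, 5 animals per group, mean ± SEM, by 2-way ANOVA with Bonferroni correction.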

[15] = read-out: LC50 (the source's name)

Compound: O=C1Nc2c(ccc3ccccc23)C1=Cc1c(-c2ccncc2)nc2sccn12
- GI50 (Leukemia cell): 0.03 µM
- TGI (Leukemia cell): 79.5 µM
- GI50 (NSCLC): 11.1 µM
- LC50 (NSCLC): 97.9 µM
- TGI (NSCLC): 79.9 µM
- GI50 [1]: 0.03 µM
- TGI [1]: 39.9 µM
- CC50 [1, 15]: 77 µM
- GI50 (Ovarian carcinoma cell): 0.05 µM
- LC50 (50% lethal concentration) (Ovarian carcinoma cell): 80 µM
- TGI (Ovarian carcinoma cell): 73.8 µM
- GI50 (Renal cancer cell line): 11.8 µM
- TGI (Renal cancer cell line): 70.1 µM
- GI50 (Prostatic carcinoma cell): 0.02 µM
- TGI (Prostatic carcinoma cell): 55.9 µM
- CC50 (Prostatic carcinoma cell; [15]): 80.1 µM
- GI50 at 72 h [2]: 4.5 µM
- IC50 (Tubulin): 14 µM
- inhibition (Tubulin (Bos taurus)): 25%
- Activity (HT-29 [3]): Dose-dependent effect
- Activity (HeLa [4]): >80%
- Activity (HT-29 [5]): >80%
- Activity (HT-29 [6]): Active
- Activity (K562 [7]): Dose-dependent effect
- Activity (K562 [8]): 12%
- Activity (HeLa [9]): Active
- Activity (A549): Active
- Activity (HeLa [10]): Tde
- Activity (HeLa [11]): Active
- Activity (HeLa [12]): Active
- Activity (HeLa [13]): Active
- Activity (HeLa [14]): Active
- inhibition in vivo at 15 mg/kg (B16-BL6): 29.4%
